# According to ChEMBL document CHEMBL1129929, “Analogues of methotrexate in rheumatoid arthritis. 1. Effects of 10-deazaaminopterin analogues on type II collagen-induced arthritis in mice” (J Med Chem, 1997):
# What was measured:
# [1] = test system: Mus musculus; assay: Tested for antiinflammatory activity on mouse type II collagen arthritis as Paw swelling* of all animals in each group on day 44 at intraperitoneal dose of 10 mg/kg; format: functional
# Summary of the method: (§1)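 DBA/1 mice immunized with bovine type II collagen (Courtenay method, modified), antigen booster at day 21. Compounds given ip from 2 days before the first collagen challenge, then every 2 days. Hind paw dimensions (mm) measured for both limbs of all animals, expressed as mean ± SD. Eight mice per dose; untreated controls pooled from four experiments (48 animals).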
# [2] = test system: Mus musculus; assay: Tested for antiinflammatory activity on mouse type II collagen arthritis as Paw swelling* of all animals in each group on day 23 at intraperitoneal dose of 10 mg/kg; format: functional; summary of the method: as §1
# [3] = test system: Mus musculus; assay: Incidence of disease(mouse type II collagen arthritis) was scored as the percentage of animals within each experimental group that exhibited joint or limb inflammation on day 23 at intraperitoneal dose of 10 mg/kg; format: functional
# Summary of the method: (§2)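 DBA/1 mice were immunized with bovine type II collagen (modified Courtenay method), with a collagen booster on day 21. Compounds were given ip starting 2 days before the first collagen challenge and every 2 days thereafter. Incidence was the percentage of animals per group with joint or limb inflammation, scored on days 23, 30, 37 and 44.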
# [4] = test system: L1210; assay: Concentration required to inhibit the growth of L1210 cells; format: functional, cell-based; details: Mus musculus
# [5] = test system: Mus musculus; assay: Tested for antiinflammatory activity on mouse type II collagen arthritis as Paw swelling* of all animals in each group on day 30 at intraperitoneal dose of 15 mg/kg; format: functional; summary of the method: as §1
# [6] = test system: Mus musculus; assay: Tested for antiinflammatory activity on mouse type II collagen arthritis as Paw swelling* of all animals in each group on day 37 at intraperitoneal dose of 10 mg/kg; format: functional; summary of the method: as §1
# [7] = test system: Mus musculus; assay: Incidence of disease(mouse type II collagen arthritis) was scored as the percentage of animals within each experimental group that exhibited joint or limb inflammation on day 30 at intraperitoneal of dose 10 mg/kg; format: functional; summary of the method: as §2
# [8] = test system: Mus musculus; assay: Tested for antiinflammatory activity on mouse type II collagen arthritis as Paw swelling* of all animals in each group on day 30 at intraperitoneal dose of 10 mg/kg; format: functional; summary of the method: as §1
# [9] = test system: Mus musculus; assay: Incidence of disease(mouse type II collagen arthritis) was scored as the percentage of animals within each experimental group that exhibited joint or limb inflammation on day 44 at intraperitoneal of dose 10 mg/kg; format: functional; summary of the method: as §2
# [10] = test system: Mus musculus; assay: Incidence of disease(mouse type II collagen arthritis) was scored as the percentage of animals within each experimental group that exhibited joint or limb inflammation on day 23 at intraperitoneal dose of 15 mg/kg; format: functional; summary of the method: as §2
# [11] = test system: Mus musculus; assay: Incidence of disease(mouse type II collagen arthritis) was scored as the percentage of animals within each experimental group that exhibited joint or limb inflammation on day 44 at intraperitoneal of dose 15 mg/kg; format: functional; summary of the method: as §2
# [12] = test system: Mus musculus; assay: Tested for antiinflammatory activity on mouse type II collagen arthritis as Paw swelling* of all animals in each group on day 37 at intraperitoneal dose of 15 mg/kg; format: functional; summary of the method: as §1
# [13] = test system: Mus musculus; assay: Incidence of disease(mouse type II collagen arthritis) was scored as the percentage of animals within each experimental group that exhibited joint or limb inflammation on day 37 at intraperitoneal of dose 10 mg/kg; format: functional; summary of the method: as §2
# [14] = test system: Mus musculus; assay: Tested for antiinflammatory activity on mouse type II collagen arthritis as Paw swelling* of all animals in each group on day 23 at intraperitoneal dose of 15 mg/kg; format: functional; summary of the method: as §1
# [15] = test system: Mus musculus; assay: Incidence of disease(mouse type II collagen arthritis) was scored as the percentage of animals within each experimental group that exhibited joint or limb inflammation on day 37 at intraperitoneal of dose 15 mg/kg; format: functional; summary of the method: as §2
# [16] = test system: Mus musculus; assay: Tested for antiinflammatory activity on mouse type II collagen arthritis as Paw swelling* of all animals in each group on day 44 at intraperitoneal dose of 15 mg/kg; format: functional; summary of the method: as §1
# [17] = Concentration required to inhibit the growth of chang liver cells; format: functional; details: Homo sapiens
# [18] = test system: Mus musculus; assay: Incidence of disease(mouse type II collagen arthritis) was scored as the percentage of animals within each experimental group that exhibited joint or limb inflammation on day 30 at intraperitoneal of dose 15 mg/kg; format: functional; summary of the method: as §2
# [19] = test system: Mus musculus; assay: Tested for antiinflammatory activity on mouse type II collagen arthritis as Paw swelling* of all animals in each group on day 23 at intraperitoneal dose of 12 mg/kg; format: functional; summary of the method: as §1
# [20] = test system: Mus musculus; assay: Incidence of disease(mouse type II collagen arthritis) was scored as the percentage of animals within each experimental group that exhibited joint or limb inflammation on day 23 at intraperitoneal dose of 12 mg/kg; format: functional; summary of the method: as §2
# [21] = test system: Mus musculus; assay: Tested for antiinflammatory activity on mouse type II collagen arthritis as Paw swelling* of all animals in each group on day 44 at intraperitoneal dose of 9 mg/kg; format: functional; summary of the method: as §1
# [22] = test system: Mus musculus; assay: Incidence of disease(mouse type II collagen arthritis) was scored as the percentage of animals within each experimental group that exhibited joint or limb inflammation on day 30 at intraperitoneal of dose 9 mg/kg; format: functional; summary of the method: as §2
# [23] = test system: Mus musculus; assay: Incidence of disease(mouse type II collagen arthritis) was scored as the percentage of animals within each experimental group that exhibited joint or limb inflammation on day 37 at intraperitoneal of dose 12 mg/kg; format: functional; summary of the method: as §2
# [24] = test system: Mus musculus; assay: Tested for antiinflammatory activity on mouse type II collagen arthritis as Paw swelling* of all animals in each group on day 23 at intraperitoneal dose of 9 mg/kg; format: functional; summary of the method: as §1
# [25] = test system: Mus musculus; assay: Tested for antiinflammatory activity on mouse type II collagen arthritis as Paw swelling* of all animals in each group on day 37 at intraperitoneal dose of 12 mg/kg; format: functional; summary of the method: as §1
# [26] = test system: Mus musculus; assay: Incidence of disease(mouse type II collagen arthritis) was scored as the percentage of animals within each experimental group that exhibited joint or limb inflammation on day 30 at intraperitoneal of dose 12 mg/kg; format: functional; summary of the method: as §2
# [27] = test system: Mus musculus; assay: Incidence of disease(mouse type II collagen arthritis) was scored as the percentage of animals within each experimental group that exhibited joint or limb inflammation on day 44 at intraperitoneal of dose 9 mg/kg; format: functional; summary of the method: as §2
# [28] = test system: Mus musculus; assay: Tested for antiinflammatory activity on mouse type II collagen arthritis as Paw swelling* of all animals in each group on day 30 at intraperitoneal dose of 9 mg/kg; format: functional; summary of the method: as §1
# [29] = test system: Mus musculus; assay: Incidence of disease(mouse type II collagen arthritis) was scored as the percentage of animals within each experimental group that exhibited joint or limb inflammation on day 23 at intraperitoneal dose of 9 mg/kg; format: functional; summary of the method: as §2
# [30] = test system: Mus musculus; assay: Tested for antiinflammatory activity on mouse type II collagen arthritis as Paw swelling* of all animals in each group on day 30 at intraperitoneal dose of 12 mg/kg; format: functional; summary of the method: as §1
# [31] = test system: Mus musculus; assay: Tested for antiinflammatory activity on mouse type II collagen arthritis as Paw swelling* of all animals in each group on day 37 at intraperitoneal dose of 9 mg/kg; format: functional; summary of the method: as §1
# [32] = test system: Mus musculus; assay: Incidence of disease(mouse type II collagen arthritis) was scored as the percentage of animals within each experimental group that exhibited joint or limb inflammation on day 44 at intraperitoneal of dose 12 mg/kg; format: functional; summary of the method: as §2
# [33] = test system: Mus musculus; assay: Incidence of disease(mouse type II collagen arthritis) was scored as the percentage of animals within each experimental group that exhibited joint or limb inflammation on day 37 at intraperitoneal of dose 9 mg/kg; format: functional; summary of the method: as §2
# [34] = test system: Mus musculus; assay: Tested for antiinflammatory activity on mouse type II collagen arthritis as Paw swelling* of all animals in each group on day 44 at intraperitoneal dose of 12 mg/kg; format: functional; summary of the method: as §1
smiles,measurement,setting,value
CCC(Cc1cnc2nc(N)nc(N)c2n1)c1ccc(C(=O)NC(CCC(=O)O)C(=O)O)s1 (centres undefined),Paw swelling,[1],2.25 mm
same,Paw swelling,[2],2.13 mm
same,Animals,[3],0%
same,IC50,[4],3.7 nM
same,Paw swelling,[5],2.17 mm
same,Paw swelling,[6],2.23 mm
same,Animals,[7],0%
same,Paw swelling,[8],2.15 mm
same,Animals,[9],38%
same,Animals,[10],0%
same,Animals,[11],12%
same,Paw swelling,[12],2.21 mm
same,Animals,[13],25%
same,Paw swelling,[14],2.15 mm
same,Animals,[15],12%
same,Paw swelling,[16],2.26 mm
same,IC50,[17],1.6 nM
same,Animals,[18],0%
Nc1nc(N)c2nc(CCc3ccc(C(=O)N[C@@H](CCC(=O)O)C(=O)O)cc3)cnc2n1,Paw swelling,[19],2.21 mm
same,IC50,[4],3.7 nM
same,Paw swelling,[5],2.31 mm
same,Animals,[20],12%
same,Paw swelling,[21],2.32 mm
same,Animals,[22],38%
same,Animals,[23],50%
same,Paw swelling,[24],2.19 mm
same,Paw swelling,[25],2.31 mm
same,Animals,[10],0%
same,Animals,[11],38%
same,Paw swelling,[12],2.29 mm
same,Animals,[26],50%
same,Animals,[27],50%
same,Paw swelling,[28],2.32 mm
same,Animals,[29],25%
same,Paw swelling,[30],2.36 mm
same,Paw swelling,[14],2.2 mm
same,Animals,[15],50%
same,Paw swelling,[31],2.28 mm
same,Animals,[32],62%
same,Paw swelling,[16],2.3 mm
same,IC50,[17],98 nM
same,Animals,[33],38%
same,Paw swelling,[34],2.33 mm
same,Animals,[18],38%
